Experimental data taken from ChEMBL document CHEMBL1949587 (Bioorg Med Chem, 2012).
Converted amounts (≈) assume the structure as drawn.

How the values were obtained:
[1] = system: HUVEC; assay: Antiangiogenic activity in HUVEC assessed as inhibition of VEGF-induced cell proliferation after 4 days; format: functional, cell-based; conditions: Homo sapiens, 96 h
Outline: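 HUVECs maintained in RPMI1640 with 10% FCS, 50 μg/mL heparin and ECGS, then seeded at 3000 cells/well in RPMI1640 with 5% FCS and 20 ng/mL VEGF, with compound at serially diluted concentrations. Incubated at 37 °C, 5% CO₂. Read-out is Cell Counting Kit-8, absorbance at 450 nm. Inhibition = (1−T/C)×100 against untreated control.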

[2] = system: HCT-116; assay: Antiproliferative activity against human HCT116 cells; format: cell-based
[3] = system: HUVEC; assay: Selectivity ratio of IC50 for human HCT116 cells to IC50 for HUVEC cells
[4] = Clearance in mouse liver microsome at 5 uM after 60 mins by LC-MS/MS analysis; format: ADME; conditions: liver microsomes, read-out: CLH
Outline: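 Test compound at 5 µM incubated with mouse liver microsomes, 1.0 mg protein/mL, in 50 mM potassium phosphate pH 7.4 at 37 °C. Started by adding NADPH generating system (glucose 6-phosphate 3.2 mM, β-NADP 2.6 mM, MgCl2 6.5 mM). Substrate depletion measured against internal standard. Intrinsic clearance is the first-order decay constant normalized to protein.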

[5] = Solubility of the compound in fasted state simulated intestinal fluid at 10 mM after 2 hrs by HPLC-UV analysis; format: physicochemical
Outline: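 Triplicate samples made from 10 mM DMSO stocks. DMSO evaporated (1 h), residue dissolved in FaSSIF and shaken 2 h. Solutions filtered, filtrate analysed by UV or HPLC-UV against a four-point calibration curve from the stocks. Result in µg/mL.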

[6] = molecular target: Vascular endothelial growth factor receptor 2 (Homo sapiens, UniProt P35968); assay: Inhibition of VEGFR2
Sequence of Vascular endothelial growth factor receptor 2 (P35968 whole entry): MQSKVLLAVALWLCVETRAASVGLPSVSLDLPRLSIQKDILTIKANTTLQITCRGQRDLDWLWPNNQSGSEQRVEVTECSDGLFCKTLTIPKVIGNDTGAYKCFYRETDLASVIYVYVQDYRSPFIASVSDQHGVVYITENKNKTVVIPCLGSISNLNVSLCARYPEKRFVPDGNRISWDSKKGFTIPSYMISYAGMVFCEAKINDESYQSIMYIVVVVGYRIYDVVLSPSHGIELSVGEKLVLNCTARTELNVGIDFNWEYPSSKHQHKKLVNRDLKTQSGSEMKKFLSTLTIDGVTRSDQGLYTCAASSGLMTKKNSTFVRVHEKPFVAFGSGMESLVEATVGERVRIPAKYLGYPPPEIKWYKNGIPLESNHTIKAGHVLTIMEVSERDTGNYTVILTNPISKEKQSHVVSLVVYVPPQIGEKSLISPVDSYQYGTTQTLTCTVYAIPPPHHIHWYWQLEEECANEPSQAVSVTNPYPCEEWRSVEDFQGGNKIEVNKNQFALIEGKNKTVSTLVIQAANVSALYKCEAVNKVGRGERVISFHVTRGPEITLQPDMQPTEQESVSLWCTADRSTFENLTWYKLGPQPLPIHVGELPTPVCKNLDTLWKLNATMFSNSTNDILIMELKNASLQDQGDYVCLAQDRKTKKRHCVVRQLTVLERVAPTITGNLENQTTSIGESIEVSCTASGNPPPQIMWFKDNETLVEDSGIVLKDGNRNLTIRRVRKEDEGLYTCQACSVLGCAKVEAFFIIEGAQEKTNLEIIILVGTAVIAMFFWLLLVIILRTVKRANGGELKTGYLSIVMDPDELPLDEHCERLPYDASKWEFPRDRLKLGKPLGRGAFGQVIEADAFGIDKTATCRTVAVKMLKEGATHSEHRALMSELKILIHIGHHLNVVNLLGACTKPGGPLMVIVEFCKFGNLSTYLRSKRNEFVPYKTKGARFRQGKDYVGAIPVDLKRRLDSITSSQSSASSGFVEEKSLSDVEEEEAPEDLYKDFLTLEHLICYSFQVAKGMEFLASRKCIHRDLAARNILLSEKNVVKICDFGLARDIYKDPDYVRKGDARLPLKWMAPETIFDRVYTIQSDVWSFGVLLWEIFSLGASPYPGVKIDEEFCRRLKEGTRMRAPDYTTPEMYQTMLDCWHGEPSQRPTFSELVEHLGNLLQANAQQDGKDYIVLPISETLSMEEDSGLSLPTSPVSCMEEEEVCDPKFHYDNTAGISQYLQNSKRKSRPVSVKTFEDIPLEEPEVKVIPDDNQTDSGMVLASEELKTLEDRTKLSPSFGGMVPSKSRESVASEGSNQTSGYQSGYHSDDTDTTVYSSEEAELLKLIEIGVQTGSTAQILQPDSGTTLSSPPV

[7] = system: Calu-6; assay: Antitumor activity against human Calu6 cells xenografted in BALB/c mouse assessed as tumor growth inhibition at 600 mg/kg, po for 11 days relative to control; format: functional; conditions: Calu-6, 264 h, read-out: TGI
Outline: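 Calu-6 cells in Hanks' balanced salt solution implanted s.c. in the flank of female Balb/c nude mice, 5.0×10⁶ per mouse. Oral dosing once daily for 11 days, starting at tumor volume 150 mm³. Volume = 1/2 × long × short². Tumor growth inhibition taken from change in volume of the treated group against change in controls.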

[8] = system: Calu-6; assay: Antiangiogenic activity in human Calu6 cells xenografted in BALB/c mouse assessed as microvessel density reduction at 300 mg/kg, po after 11 days by immunohistochemical staining method; format: functional; set-up: scale not given: the % may be the effect or the level left; conditions: dose 600 mg/kg, in the assay text read “600 mg/kg” for “300 mg/kg”
Outline: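 Female Balb/c nude mice given Calu-6 cells s.c. in the flank, 5.0×10⁶ cells per mouse. Dosing was oral, once daily for 11 days, starting once tumors reached 150 mm³. Tumors taken 24 h after the last dose and frozen-sectioned from the mid-portion. Vessels stained with anti-mouse CD31 and counted by image analysis. Density decrease expressed against control.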

SMILES	IC50 [1]	IC50 [2]	Ratio IC50 [3]	microsomal CLint at 5 µM [4]	solubility at 2 h, 10000 µM [5]	IC50 [6]	inhibition in vivo at 600 mg/kg [7]	Activity [8]
COc1ccc(C(N)=O)cc1/C=C/c1ccc(C(F)(F)F)cc1	0.88 µM	35 µM	40					
CN1CCN(CCOc2ccc(C(N)=O)cc2/C=C/c2ccc(Cl)cc2)CC1	9.5 µM	7.5 µM	0.8	251 µL/min/mg	164 µg/mL (≈ 410 µM)			
COc1ccc(C(N)=O)cc1C(=O)Nc1ccc(Cl)cc1	5.5 µM	> 50 µM	>9	16 µL/min/mg	5 µg/mL (≈ 16.4 µM)			
CCCOc1ccc(C(N)=O)cc1/C=C/c1ccc(Cl)cc1	1.3 µM	> 50 µM	38	83 µL/min/mg	4 µg/mL (≈ 12.7 µM)			
COc1ccc(C(N)=O)cc1/C=C/c1cccc(C)c1	3.9 µM	23 µM	5.9					
COc1ccc(C(N)=O)cc1/C=C/c1ccc(C(C)(C)C)cc1	0.37 µM	20 µM	54					
CCNC(=O)c1ccc(OC)c(/C=C/c2ccc(Cl)cc2)c1	0.16 µM	15 µM	94	187 µL/min/mg	9 µg/mL (≈ 28.5 µM)			
COc1ccc(C(N)=O)cc1/C=C/c1ccc(F)cc1	2.1 µM	24 µM	11					
COc1ccc(C(C)=O)cc1COc1ccc(Cl)cc1	1.2 µM	39 µM	33					
Cc1cc(OCc2cccc(C#N)c2)ccc1Cl	11 µM	45 µM	4.1					
COc1ccc(C(=O)NC(CO)CO)cc1/C=C/c1ccc(Cl)cc1	1.5 µM	14 µM	9.3	8 µL/min/mg	251 µg/mL (≈ 694 µM)			
COc1ccc(C(N)=O)cc1/C=C/c1ccc(Cl)c(Cl)c1	0.56 µM	11 µM	20					
COc1ccc(C(N)=O)cc1/C=C/c1ccccc1	2.4 µM	36 µM	15					
CN(C)CCOc1ccc(C(N)=O)cc1/C=C/c1ccc(Cl)cc1	8.4 µM	4.9 µM	0.6	288 µL/min/mg	109 µg/mL (≈ 316 µM)			
COC(=O)c1ccc(OC)c(COc2ccc(Cl)c(C)c2)c1	2.3 µM	23 µM	10					
COc1ccc(C(=O)NCC(O)CO)cc1/C=C/c1ccc(Cl)cc1 (stereo not given)	0.4 µM	12 µM		10 µL/min/mg	317 µg/mL (≈ 876 µM)			
COc1ccc(/C=C/c2cc(C(N)=O)ccc2OC)cc1	8.8 µM	19 µM	2.2					
CCc1ccc(OC)c(COc2ccc(Cl)c(C)c2)c1	40 µM	43 µM	1.1					
COc1ccc(C(N)=O)cc1/C=C/c1ccc(C)cc1	1.6 µM	48 µM	30					
CNC(=O)c1ccc(OC)c(/C=C/c2ccc(Cl)cc2)c1	0.19 µM	16 µM	84	331 µL/min/mg	24 µg/mL (≈ 79.5 µM)			
NC(=O)c1ccc(OCCOCCO)c(/C=C/c2ccc(Cl)cc2)c1	11 µM	38 µM		247 µL/min/mg	74 µg/mL (≈ 205 µM)			

SMILES	IC50 [1]	IC50 [2]	Ratio IC50 [3]	microsomal CLint at 5 µM [4]	solubility at 2 h, 10000 µM [5]	IC50 [6]	inhibition in vivo at 600 mg/kg [7]	Activity [8]
COc1ccc(C(N)=O)cc1/C=C/c1ccc(Cl)cc1F	1.7 µM	> 10 µM	>5.9					
COc1ccc(C(N)=O)cc1/C=C/c1ccccc1C	2.3 µM	11 µM	4.8					
COc1ccc(C(C)=O)cc1COc1cccc(C)c1	2.8 µM	24 µM	8.6					
COc1ccc(C(N)=O)cc1/C=C/c1ccc(Cl)cc1Cl	2.6 µM	> 50 µM	>19					
COc1ccc(C(N)=O)cc1/C=C/c1ccc(C#N)cc1	3.1 µM	16 µM	5.2					
COc1ccc(C(C)=O)cc1COc1ccc(Cl)c(C)c1	1.3 µM	34 µM	26			> 50 µM	34%	15%
COc1ccc(C(=O)NCCO)cc1/C=C/c1ccc(Cl)cc1	0.91 µM	17 µM	19	73 µL/min/mg	16 µg/mL (≈ 48.2 µM)			
CCOc1ccc(C(N)=O)cc1/C=C/c1ccc(Cl)cc1	0.19 µM	1.7 µM	8.9	123 µL/min/mg	10 µg/mL (≈ 33.1 µM)			
COc1ccc(C(N)=O)cc1/C=C/c1ccc([N+](=O)[O-])cc1	4.7 µM	22 µM	4.7					
COc1ccc(C(N)=O)cc1/C=C/c1ccccc1F	2 µM	26 µM	13					
COc1ccc(C(=O)N(C)C)cc1/C=C/c1ccc(Cl)cc1	2.5 µM	35 µM	14					
COc1ccccc1/C=C/c1cc(C(N)=O)ccc1OC	5.7 µM	> 50 µM	>8.8					
COc1ccc(C(N)=O)cc1/C=C\c1ccc(Cl)cc1	2.9 µM	29 µM	10	544 µL/min/mg	137 µg/mL (≈ 476 µM)			
COc1ccc(C#N)cc1COc1ccc(Cl)c(C)c1	1.5 µM	> 50 µM	>33					
COc1ccc(C(N)=O)cc1/C=C/c1cccc(F)c1	8.3 µM	> 50 µM	>6					
COc1ccc(C(N)=O)cc1/C=C/c1ccccc1Cl	23 µM	> 50 µM	2.2					
COc1ccc(C(N)=O)cc1/C=C/c1cccc(C#N)c1	49 µM	19 µM	0.4					
COc1ccc(C(N)=O)cc1/C=C/c1cccc(Cl)c1	24 µM	15 µM	0.6					
COc1ccc(C(N)=O)cc1/C=C/c1ccc(Br)cc1	0.56 µM	22 µM	39					
COc1ccc(C(=O)O)cc1COc1ccc(Cl)c(C)c1	> 50 µM	> 50 µM						
COc1ccc(C(N)=O)cc1/C=C/c1ccccc1OC(F)(F)F	8.9 µM	36 µM	4					
